From PubChem BioAssay
Rows were chosen to be rich in hits. Some 4% of all compounds tested hit in one or more screens of this group.
GPR7 antagonist = blocks human GPR7 receptor signaling | P48145 | GPR7-expressing cells, fluorescence antagonist assay | inhibition, % at 4.4 µM | hit rate 1.1% among 290,000 | AID 1861; in the data active = inhibition above about 16%, passing the limit was not always enough;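 also: cells stimulated with the agonist NPW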
Target sequence (P48145 whole entry, looked up): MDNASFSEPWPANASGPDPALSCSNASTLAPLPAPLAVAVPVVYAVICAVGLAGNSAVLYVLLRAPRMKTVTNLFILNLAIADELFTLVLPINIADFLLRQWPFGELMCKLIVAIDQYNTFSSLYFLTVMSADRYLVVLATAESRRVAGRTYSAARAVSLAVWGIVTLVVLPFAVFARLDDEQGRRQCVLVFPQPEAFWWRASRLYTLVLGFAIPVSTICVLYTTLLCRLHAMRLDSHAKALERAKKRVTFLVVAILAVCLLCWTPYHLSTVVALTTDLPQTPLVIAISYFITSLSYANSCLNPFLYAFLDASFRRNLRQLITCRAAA
TAAR1 agonist = agonists of human TAAR1. CHO RD-HGA16 TAAR1, Fluo-8 calcium fluorescence; vehicle wells 0%, saturating PEA agonist 100%. Q96RJ0. AID 624467. activation, % at 3 µM. hit rate 0.99% among 360,000;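 active = activation above the mean activation of all test compounds in the run plus 3 SD, cut at about 38% in these data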
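Signal – calcium-sensitive Fluo-8 signal, excitation 470-495, emission 515-575 nm · System – RD-HGA16 (CHO) cells co-expressing Gα16 and hTAAR1 · Incubation – 17-24 h seeding, 75 min 37 °C dye, 30 min RT · Compound dosing – 3 µM single concentration · Repeats – no replicates (n 1)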
MPTP block = inhibitors of mitochondrial permeability transition pore; isolated mouse mitochondria, Ca2+ swelling absorbance, 30 min; inhibition, % at 10 µM; hit rate 1.4% among 360,000; AID 602449;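 active = inhibition of 50% or more, scaled per plate between neutral and stimulator controls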
DAGLB inh = blocks human DAGLB lipase activity; AID 504411; Q8NCG7; HEK293T DAGLB membrane lysate, EnzChek fluorogenic substrate; hit rate 0.059% among 340,000; inhibition, % at 5.17 µM; in the data active = inhibition above about 34%
TAAR1 antag = human TAAR1 antagonism; AID 624466; inhibition, % at 3 µM; Q96RJ0; CHO RD-HGA16 TAAR1, Fluo-8 calcium fluorescence, antagonist; hit rate 1.5% among 360,000;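 active = inhibition above a per-plate cutoff, the mean inhibition of test compounds on that plate plus 3 SD, cut at about 49% in these data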
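Test system – hTAAR1-expressing CHO RD-HGA16 cells, Gα16-coupled · Reagent – β-PEA at EC80 concentration, post-compound challenge · Compound dosing – 3 µM, single point · Timing – 140 s kinetic read after compound, 140 s after agonist · Detection – Fluo-8 intracellular calcium dye fluorescence, real-time kinetic reads · Control set – DMSO and EC80 PEA controls · Repeats – n of 1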
GPR7 antag cf = confirmation of human GPR7 antagonists | shares compounds with GPR7 antagonist | GPR7-expressing cells, calcium fluorescence antagonist mode | inhibition, % at 4.4 µM | hit rate 52% among 2,400 | AID 1952; in the data active = inhibition above about 24%;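 also: stimulated with the GPR7 agonist NPW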
MCHR1 antagonist = MCHR1 (human) antagonism in GPR7 counter-screen. shares compounds with GPR7 antagonist. MCHR1-expressing cells, fluorescence antagonist assay. inhibition, % at 4.4 µM. hit rate 62% among 2,400; in the data active = inhibition above about 22%
Hits are given with their value; 0 = inactive; - = no result shown.

SMILES	GPR7 antagonist	TAAR1 agonist	MPTP block	DAGLB inh	TAAR1 antag	GPR7 antag cf	MCHR1 antagonist
CCC1CN(C(=O)N2CCC(C(=O)NCc3cc(OC)c(OC)c(OC)c3)CC2)c2ccccc2O1 (centres undefined)	0	0	0	0	0	-	-
CCOC(=O)N1CCC(n2c(SCC(=O)NCCc3ccc(S(N)(=O)=O)cc3)nc3ccccc3c2=O)CC1	43.1	0	0	0	0	0	0
O=C(COC(=O)C1CC2C=CC1C2)NCCc1ccccc1 (centres undefined)	25	0	0	0	0	0	0
CN(C[C@H](Cc1ccccc1)N(C[C@H](CC1CCCCC1)N(CCc1ccccc1)N=O)N=O)N=O	0	0	0	0	0	-	-
CCCC(c1nnnn1Cc1ccco1)N1CCN(c2cc(Cl)ccc2C)CC1 (centres undefined)	26	0	0	0	0	35	50
Cn1c(Oc2cccnc2CN2CCCC2)nc2cc(-c3cccc(C(F)(F)F)c3)sc2c1=O	-	0	0	-	0	-	-
Cc1ccccc1Oc1ncnc2oc(-c3ccccc3)cc12	28.6	0	0	0	0	30.6	0
O=C(CSC1=NS(=O)(=O)c2cc(F)ccc2N1)Nc1ccccc1	-	0	0	0	0	-	-
N=c1c2c(-c3ccccc3)c(-c3ccccc3)n(Cc3ccco3)c2ncn1Cc1ccccc1	23.9	0	0	0	0	57.6	92.4
O=C(/C=C/c1ccc(Cl)cc1)Nc1ccc(CN2CCOCC2)cc1	27.9	0	0	0	0	36.4	55.4
CCOCCCNCc1cc(Br)ccc1OCc1ccccc1	38	0	0	0	0	36	42
CCn1c(CNC(=O)c2ccccc2F)cc2cc(C)ccc21	0	0	0	0	0	-	-
COc1ccc(C2CC(c3ccccc3)=NN2C(=O)COC(=O)c2ccc(S(C)(=O)=O)cc2)cc1 (centres undefined)	-	0	0	0	0	-	-
N#CCOC(=O)[C@H](Cc1c[nH]c2ccccc12)NS(=O)(=O)c1ccc(Cl)cc1	43.0	0	0	0	0	48.5	33.2
Cc1coc2cc3oc(=O)c(CCC(=O)NCCCN4CCOCC4)c(C)c3cc12	42.6	0	0	0	0	0	0
O=C1c2cc(O)c(O)cc2OC(c2ccc(O)c(O)c2)C1O (centres undefined)	-	0	0	0	0	-	-
Cc1cccc(NC(=O)c2cccc(NC(=O)c3ccco3)c2)c1	-	0	0	0	0	-	-
COc1cccc(NC(=O)c2ccc3c(c2)CCCC3)c1	0	0	0	0	0	-	-
O=C(Oc1ccc2c(c1)OCO2)c1ccc(F)cc1Cl	22	0	0	0	0	0	0
NC(=O)c1ccsc1NC(=O)CSc1ccccc1F	0	0	0	0	0	-	-
CCCCCOc1ccc(OC(=O)c2ccncc2)cc1	27	0	0	0	0	0	0
CC(=O)N1N=C(c2ccc(Cl)cc2)CC1c1ccc([N+](=O)[O-])cc1 (centres undefined)	0	0	0	0	0	-	-
O=C(OCCOc1ccc(Cl)cc1)c1cc(S(=O)(=O)N2CCCCC2)ccc1N1CCOCC1	-	0	0	0	0	-	-
O=C(NCCCN1CCOCC1)c1ccc2c(c1)N(Cc1c(F)cccc1Cl)C(=O)c1ccccc1S2	24.8	0	0	0	0	37.0	0
COCCOC(=O)c1[nH]c2c(c1C)C(=O)CC(c1cc(OC)c(OC)c(OC)c1)C2 (centres undefined)	0	0	0	0	0	-	-
COc1ccc(CCn2c(SCCN3CCCCC3)nc3ccccc3c2=O)cc1OC	35.5	0	0	0	0	30.5	35.4
COc1ccc(Cl)cc1NC(=O)Nc1ccccc1C(N)=O	30.2	0	0	0	0	0	0
O=C(O)c1ccccc1NS(=O)(=O)c1ccc(NN=Cc2ccccc2F)c([N+](=O)[O-])c1	-	0	0	0	0	-	-
O=C(NNC(=O)c1ccccc1Cl)c1csc(N2CCOCC2)n1	-	0	0	0	0	-	-
